Assay results: ChEMBL document CHEMBL1154186, “Synthesis, kinase inhibitory potencies, and in vitro antiproliferative evaluation of new Pim kinase inhibitors” (J Med Chem, 2009)

How the values were obtained:
[1] = target: Proto-oncogene tyrosine-protein kinase Src (Homo sapiens) (UniProt P12931); assay: Inhibition of Src assessed as residual enzyme activity at 10 uM relative to untreated control
[2] = target: Serine/threonine-protein kinase pim-3 (Homo sapiens) (UniProt Q86V86); assay: Inhibition of Pim-3 assessed as residual enzyme activity at 10 uM relative to untreated control
[3] = target: Mitogen-activated protein kinase 3 (Homo sapiens) (UniProt P27361); assay: Inhibition of ERK1 assessed as residual enzyme activity at 10 uM relative to untreated control
In short: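 Radiometric filter-binding assay at 21 °C for 30 min. Mix: 50 mM Tris/HCl pH 7.5, 0.1 mM EGTA, 0.1% 2-mercaptoethanol, 10 mM Mg acetate and [γ-33P]ATP (800 cpm/pmol) at 5 µM. Stopped with orthophosphoric acid and spotted on P81. Compound at 10 µM; activity given as % remaining versus no-inhibitor control, duplicates. Kinases human full-length unless noted.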

Lck (Mus musculus) = assay: Inhibition of Lck assessed as residual enzyme activity at 10 uM relative to untreated control
[4] = target: Protein kinase C alpha type (Homo sapiens) (UniProt P17252); assay: Inhibition of PKCalpha assessed as residual enzyme activity at 10 uM relative to untreated control
In short: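 Histone H1 (0.1 mg/mL) as substrate, 20 µM [γ-33P]ATP, 10 mM Mg acetate. Run 30 min at 21 °C with 10 µM compound. Radiolabel captured on P81 filters. Expressed as % of uninhibited control, duplicates.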

[5] = target: SRSF protein kinase 1 (Homo sapiens) (UniProt Q96SB4); assay: Inhibition of SRPK1 assessed as residual enzyme activity at 10 uM relative to untreated control
[6] = target: Serine/threonine-protein kinase pim-1 (Homo sapiens) (UniProt P11309); assay: Inhibition of Pim-1 assessed as residual enzyme activity at 10 uM relative to untreated control
RSK1 (Rattus norvegicus) = assay: Inhibition of RSK1 assessed as residual enzyme activity at 10 uM relative to untreated control
[7] = target: T1, Eukaryotic elongation factor 2 kinase (Homo sapiens) (UniProt O00418); assay: Inhibition of EF2K assessed as residual enzyme activity at 10 uM relative to untreated control
T1 sequence (whole entry): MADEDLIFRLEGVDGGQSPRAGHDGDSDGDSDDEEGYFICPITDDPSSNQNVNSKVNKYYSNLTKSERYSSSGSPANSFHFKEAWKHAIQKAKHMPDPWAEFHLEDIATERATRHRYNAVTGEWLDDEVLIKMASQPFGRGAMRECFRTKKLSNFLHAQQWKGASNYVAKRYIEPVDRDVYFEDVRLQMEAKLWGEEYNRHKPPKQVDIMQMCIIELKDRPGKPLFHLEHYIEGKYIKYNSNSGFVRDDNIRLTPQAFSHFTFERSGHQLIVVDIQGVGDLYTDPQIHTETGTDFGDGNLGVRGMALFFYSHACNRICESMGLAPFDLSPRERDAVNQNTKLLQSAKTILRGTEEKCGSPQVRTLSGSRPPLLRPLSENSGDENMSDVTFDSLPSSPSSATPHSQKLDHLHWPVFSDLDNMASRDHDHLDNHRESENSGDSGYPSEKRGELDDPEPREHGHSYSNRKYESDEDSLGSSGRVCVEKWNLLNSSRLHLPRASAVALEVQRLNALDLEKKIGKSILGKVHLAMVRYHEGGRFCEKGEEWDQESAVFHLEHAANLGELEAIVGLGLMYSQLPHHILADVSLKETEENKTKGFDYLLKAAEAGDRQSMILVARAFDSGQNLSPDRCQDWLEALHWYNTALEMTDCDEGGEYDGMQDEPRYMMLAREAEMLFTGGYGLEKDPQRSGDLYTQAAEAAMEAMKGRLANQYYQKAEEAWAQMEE

[8] = target: Homeodomain-interacting protein kinase 3 (Homo sapiens) (UniProt Q9H422); assay: Inhibition of HIPK3 assessed as residual enzyme activity at 10 uM relative to untreated control
In short: (§1)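 Kinases of human origin, except CK1δ, which is rat. Run in 50 mM Tris/HCl pH 7.5, 0.1 mM EGTA, 0.1% 2-mercaptoethanol and 10 mM Mg acetate, with [γ-33P]ATP at 20 µM, 30 min at 21 °C. Acid-stopped and captured on P81 filters. Compound tested at 10 µM; residual % of uninhibited control, duplicate determinations.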

[9] = target: Aurora kinase B (Homo sapiens) (UniProt Q96GD4); assay: Inhibition of AURORA B assessed as residual enzyme activity at 10 uM relative to untreated control; in short: as §1
[10] = target: Serine/threonine-protein kinase Nek7 (Homo sapiens) (UniProt Q8TDX7); assay: Inhibition of NEK7 assessed as residual enzyme activity at 10 uM relative to untreated control; in short: as §1
[11] = target: T2, Serine/threonine-protein kinase 3 (Homo sapiens) (UniProt Q13188); assay: Inhibition of MST2 assessed as residual enzyme activity at 10 uM relative to untreated control; in short: as §1
T2 sequence (whole entry): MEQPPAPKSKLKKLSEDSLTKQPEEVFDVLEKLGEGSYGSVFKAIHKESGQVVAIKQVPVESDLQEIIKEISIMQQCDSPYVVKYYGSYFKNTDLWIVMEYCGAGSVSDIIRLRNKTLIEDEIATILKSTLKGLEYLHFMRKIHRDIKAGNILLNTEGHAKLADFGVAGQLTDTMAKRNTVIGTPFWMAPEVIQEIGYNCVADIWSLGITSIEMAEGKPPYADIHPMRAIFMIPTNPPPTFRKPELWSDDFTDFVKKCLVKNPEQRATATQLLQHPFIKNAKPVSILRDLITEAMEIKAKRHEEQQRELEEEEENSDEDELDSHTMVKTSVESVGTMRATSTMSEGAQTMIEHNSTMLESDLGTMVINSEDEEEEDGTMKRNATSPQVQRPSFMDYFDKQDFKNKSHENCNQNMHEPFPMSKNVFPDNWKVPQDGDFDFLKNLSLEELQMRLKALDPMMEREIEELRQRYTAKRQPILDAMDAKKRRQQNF

[12] = target: Mitogen-activated protein kinase 8 (Homo sapiens) (UniProt P45983); assay: Inhibition of JNK1 assessed as residual enzyme activity at 10 uM relative to untreated control; in short: as §1
Chain of Mitogen-activated protein kinase 8 (Homo sapiens) (P45983 whole entry): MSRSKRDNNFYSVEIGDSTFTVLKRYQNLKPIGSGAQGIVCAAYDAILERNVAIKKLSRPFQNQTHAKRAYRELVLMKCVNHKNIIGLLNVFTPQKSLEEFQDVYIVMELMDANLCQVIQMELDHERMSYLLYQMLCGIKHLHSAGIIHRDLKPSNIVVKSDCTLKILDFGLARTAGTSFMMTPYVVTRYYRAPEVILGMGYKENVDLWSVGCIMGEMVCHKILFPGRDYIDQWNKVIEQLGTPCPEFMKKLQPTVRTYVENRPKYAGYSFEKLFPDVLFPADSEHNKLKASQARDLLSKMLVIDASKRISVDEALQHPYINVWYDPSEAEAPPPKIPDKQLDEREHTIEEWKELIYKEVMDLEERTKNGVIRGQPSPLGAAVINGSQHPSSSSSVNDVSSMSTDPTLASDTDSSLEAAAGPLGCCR

Chain of Serine/threonine-protein kinase Nek7 (Homo sapiens) (Q8TDX7 whole entry, looked up): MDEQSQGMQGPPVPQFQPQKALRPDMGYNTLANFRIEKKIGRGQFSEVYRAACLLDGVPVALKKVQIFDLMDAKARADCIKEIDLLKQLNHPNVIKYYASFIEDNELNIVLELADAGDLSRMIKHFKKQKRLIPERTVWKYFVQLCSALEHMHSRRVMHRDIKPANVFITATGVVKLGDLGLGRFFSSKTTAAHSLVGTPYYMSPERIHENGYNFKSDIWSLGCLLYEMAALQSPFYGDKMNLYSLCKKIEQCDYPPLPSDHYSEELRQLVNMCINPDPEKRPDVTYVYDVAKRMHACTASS
Chain of SRSF protein kinase 1 (Homo sapiens) (Q96SB4 whole entry): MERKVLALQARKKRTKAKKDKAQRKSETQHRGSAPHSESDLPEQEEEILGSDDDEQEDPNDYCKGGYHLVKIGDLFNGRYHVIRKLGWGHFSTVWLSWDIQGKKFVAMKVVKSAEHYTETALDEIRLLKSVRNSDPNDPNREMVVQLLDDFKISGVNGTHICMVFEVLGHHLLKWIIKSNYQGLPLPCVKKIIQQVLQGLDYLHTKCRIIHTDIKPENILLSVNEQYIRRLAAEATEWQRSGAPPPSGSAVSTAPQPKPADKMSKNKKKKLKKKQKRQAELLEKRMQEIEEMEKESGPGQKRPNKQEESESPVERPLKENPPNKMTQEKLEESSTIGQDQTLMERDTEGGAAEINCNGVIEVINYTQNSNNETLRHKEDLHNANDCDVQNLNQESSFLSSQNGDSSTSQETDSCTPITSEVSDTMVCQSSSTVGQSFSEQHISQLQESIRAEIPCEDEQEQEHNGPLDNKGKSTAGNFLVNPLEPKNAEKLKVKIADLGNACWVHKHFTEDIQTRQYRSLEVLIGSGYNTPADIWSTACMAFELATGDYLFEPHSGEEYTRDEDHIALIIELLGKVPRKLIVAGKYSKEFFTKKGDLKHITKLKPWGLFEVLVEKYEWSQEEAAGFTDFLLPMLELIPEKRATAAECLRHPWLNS
Chain of Serine/threonine-protein kinase pim-1 (Homo sapiens) (P11309 whole entry, looked up): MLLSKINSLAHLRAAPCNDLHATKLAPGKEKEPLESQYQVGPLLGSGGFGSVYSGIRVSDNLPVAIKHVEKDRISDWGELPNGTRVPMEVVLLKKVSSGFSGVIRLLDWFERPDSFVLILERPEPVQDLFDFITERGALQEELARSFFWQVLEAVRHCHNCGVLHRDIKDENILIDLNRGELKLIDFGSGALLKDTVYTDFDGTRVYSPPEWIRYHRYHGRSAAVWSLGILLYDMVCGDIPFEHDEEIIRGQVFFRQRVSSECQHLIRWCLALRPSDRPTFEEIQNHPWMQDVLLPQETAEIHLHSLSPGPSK
Chain of Homeodomain-interacting protein kinase 3 (Homo sapiens) (Q9H422 whole entry, looked up): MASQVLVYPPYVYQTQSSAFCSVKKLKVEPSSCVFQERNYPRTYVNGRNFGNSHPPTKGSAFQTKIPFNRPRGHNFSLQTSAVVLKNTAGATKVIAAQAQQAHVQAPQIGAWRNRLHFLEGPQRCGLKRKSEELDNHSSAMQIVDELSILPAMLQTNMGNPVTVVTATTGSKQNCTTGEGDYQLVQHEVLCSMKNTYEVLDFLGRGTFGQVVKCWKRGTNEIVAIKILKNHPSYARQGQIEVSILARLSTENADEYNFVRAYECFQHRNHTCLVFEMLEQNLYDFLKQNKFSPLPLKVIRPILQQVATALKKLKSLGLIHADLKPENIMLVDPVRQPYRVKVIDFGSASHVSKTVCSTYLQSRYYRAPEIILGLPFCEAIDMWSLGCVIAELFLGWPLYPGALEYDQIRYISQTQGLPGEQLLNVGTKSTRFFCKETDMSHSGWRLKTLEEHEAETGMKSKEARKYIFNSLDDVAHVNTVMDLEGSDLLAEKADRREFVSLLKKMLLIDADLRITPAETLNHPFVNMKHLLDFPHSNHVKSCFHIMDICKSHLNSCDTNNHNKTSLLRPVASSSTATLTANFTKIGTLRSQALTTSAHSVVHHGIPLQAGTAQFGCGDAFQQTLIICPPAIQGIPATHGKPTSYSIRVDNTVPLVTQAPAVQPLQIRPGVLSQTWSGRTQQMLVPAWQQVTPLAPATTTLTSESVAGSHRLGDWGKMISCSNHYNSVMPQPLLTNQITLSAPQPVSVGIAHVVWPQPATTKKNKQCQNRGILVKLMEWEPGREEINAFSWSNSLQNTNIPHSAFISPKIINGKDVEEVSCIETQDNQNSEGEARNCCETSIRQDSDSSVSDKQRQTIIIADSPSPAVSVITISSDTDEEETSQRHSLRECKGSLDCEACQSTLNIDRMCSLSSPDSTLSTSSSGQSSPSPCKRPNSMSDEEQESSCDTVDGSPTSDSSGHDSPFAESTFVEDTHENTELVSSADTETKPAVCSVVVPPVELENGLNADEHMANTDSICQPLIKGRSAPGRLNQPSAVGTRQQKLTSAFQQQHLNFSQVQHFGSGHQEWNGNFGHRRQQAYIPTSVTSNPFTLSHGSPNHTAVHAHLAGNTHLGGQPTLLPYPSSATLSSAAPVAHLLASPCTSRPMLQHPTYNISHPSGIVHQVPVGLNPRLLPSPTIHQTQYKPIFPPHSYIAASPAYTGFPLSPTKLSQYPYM
Chain of Proto-oncogene tyrosine-protein kinase Src (Homo sapiens) (P12931 2-536 limits assumed): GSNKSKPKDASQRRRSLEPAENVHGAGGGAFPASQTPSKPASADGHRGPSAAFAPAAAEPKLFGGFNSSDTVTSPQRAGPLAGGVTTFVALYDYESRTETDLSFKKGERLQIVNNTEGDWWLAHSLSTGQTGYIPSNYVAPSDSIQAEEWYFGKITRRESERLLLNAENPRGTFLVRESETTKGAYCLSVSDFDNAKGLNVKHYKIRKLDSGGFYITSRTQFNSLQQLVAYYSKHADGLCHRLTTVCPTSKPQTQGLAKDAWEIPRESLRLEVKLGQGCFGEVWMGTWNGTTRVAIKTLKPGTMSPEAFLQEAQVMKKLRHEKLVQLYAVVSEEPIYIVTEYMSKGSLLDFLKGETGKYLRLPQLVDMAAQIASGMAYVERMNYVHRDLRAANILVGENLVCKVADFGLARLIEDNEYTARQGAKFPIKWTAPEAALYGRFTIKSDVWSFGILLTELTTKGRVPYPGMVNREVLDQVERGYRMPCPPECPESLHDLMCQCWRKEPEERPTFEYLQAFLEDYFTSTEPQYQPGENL
Chain of Aurora kinase B (Homo sapiens) (Q96GD4 whole entry): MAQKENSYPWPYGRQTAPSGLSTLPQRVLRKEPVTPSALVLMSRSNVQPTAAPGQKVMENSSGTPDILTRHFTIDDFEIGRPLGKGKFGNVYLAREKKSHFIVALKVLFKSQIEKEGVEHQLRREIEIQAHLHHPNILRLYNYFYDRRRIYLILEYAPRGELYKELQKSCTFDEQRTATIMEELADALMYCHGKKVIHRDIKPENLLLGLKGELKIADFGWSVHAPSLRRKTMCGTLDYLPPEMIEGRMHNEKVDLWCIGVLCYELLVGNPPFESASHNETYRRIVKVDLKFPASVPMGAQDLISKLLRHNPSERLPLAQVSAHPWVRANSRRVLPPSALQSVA
Chain of Mitogen-activated protein kinase 3 (Homo sapiens) (P27361 whole entry): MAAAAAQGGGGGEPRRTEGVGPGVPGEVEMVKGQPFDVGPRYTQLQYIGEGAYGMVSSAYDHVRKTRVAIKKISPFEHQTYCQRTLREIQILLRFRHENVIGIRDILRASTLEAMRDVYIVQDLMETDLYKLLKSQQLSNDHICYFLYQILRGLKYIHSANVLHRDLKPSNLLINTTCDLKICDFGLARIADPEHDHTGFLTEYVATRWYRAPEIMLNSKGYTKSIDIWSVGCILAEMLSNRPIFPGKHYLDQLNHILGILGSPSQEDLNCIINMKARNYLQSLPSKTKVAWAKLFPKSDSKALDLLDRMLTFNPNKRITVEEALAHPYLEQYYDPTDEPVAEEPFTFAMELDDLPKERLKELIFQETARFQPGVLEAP

Activity [1]	Activity [2]	Activity [3]	Activity (Lck (Mus musculus))	Activity [4]	Activity [5]	Activity [6]	Activity (RSK1 (Rattus norvegicus))	Activity [7]	Activity [8]	Activity [9]	Activity [10]	Activity [11]	Activity [12]	Compound
98%	38%	108%	88%	111%	90%	20%	105%	101%	97%	67%	96%	82%	102%	c1ccc2c(c1)[nH]c1c2ccc2cc[nH]c21
102%	29%	97%	81%	103%	94%	53%	99%	92%	106%	67%	92%	77%	116%	c1ccc2c(c1)[nH]c1c3cc[nH]c3ccc21
99%	102%	95%	114%	95%	93%	79%	120%	105%	100%	92%	95%	96%	113%	O=Cc1c[nH]c2ccc3c4ccccc4[nH]c3c12
85%	–	87%	–	84%	84%	–	–	90%	64%	68%	89%	63%	102%	O=Cc1c[nH]c2c1ccc1c3ccccc3[nH]c12
